Assay results as given in ChEMBL document CHEMBL4351010, “Design, synthesis and biological evaluation of 2-hydrazinyladenosine derivatives as A2A adenosine receptor ligands” (Eur J Med Chem, 2019).

Tests used:
Adenosine receptor A1 [1] = molecular target: T1, Adenosine receptor A1 (Homo sapiens, UniProt P30542); assay: Displacement of [3H]DPCPX from human cloned adenosine receptor A1 expressed in CHO-K1 cell membranes incubated for 60 mins by microbeta counting method
T1 sequence (P30542 whole entry): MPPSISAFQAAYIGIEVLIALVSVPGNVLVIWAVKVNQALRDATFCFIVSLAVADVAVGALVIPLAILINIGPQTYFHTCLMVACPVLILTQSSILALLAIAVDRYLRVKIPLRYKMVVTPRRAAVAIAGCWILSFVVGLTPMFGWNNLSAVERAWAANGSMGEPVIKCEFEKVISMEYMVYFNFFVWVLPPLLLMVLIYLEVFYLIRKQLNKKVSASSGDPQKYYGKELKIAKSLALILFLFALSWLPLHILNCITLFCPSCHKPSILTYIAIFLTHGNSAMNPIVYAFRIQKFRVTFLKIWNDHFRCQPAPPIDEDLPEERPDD
Procedure, shortened: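 Radioligand [3H]DPCPX at 5 nM. Compounds tested as 10-point three-fold dilution series. Incubation 60 min at 27°C. Read-out by GF/B filtration and scintillation counting. Ki obtained from IC50 by Cheng–Prusoff (Kd 2.28 nM). Mean ± SEM of duplicates.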

Adenosine receptor A2a [2] = molecular target: T2, Adenosine receptor A2a (Homo sapiens, UniProt P29274); assay: Displacement of [3H]CGS21680 from human cloned adenosine receptor A2A expressed in HEK-293 cell membrane incubated for 60 mins by microbeta counting method; format: cell membranes
T2 sequence (P29274 whole entry): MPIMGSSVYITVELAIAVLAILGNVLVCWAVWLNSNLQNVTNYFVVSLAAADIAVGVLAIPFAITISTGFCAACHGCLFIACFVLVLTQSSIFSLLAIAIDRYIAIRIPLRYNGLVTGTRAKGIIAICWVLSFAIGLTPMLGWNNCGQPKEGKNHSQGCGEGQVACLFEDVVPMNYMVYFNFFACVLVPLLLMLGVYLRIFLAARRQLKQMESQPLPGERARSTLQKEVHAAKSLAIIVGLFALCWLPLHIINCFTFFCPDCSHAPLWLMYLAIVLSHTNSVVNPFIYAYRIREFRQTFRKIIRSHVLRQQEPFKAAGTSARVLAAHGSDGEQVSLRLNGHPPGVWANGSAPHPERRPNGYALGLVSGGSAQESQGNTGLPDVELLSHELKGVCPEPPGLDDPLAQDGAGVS
Procedure, shortened: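 Compounds tested as 10-point three-fold dilution series. Incubation 60 min at 27°C. Bound ligand separated by GF/B filtration, scintillation counted. Mean ± SEM of duplicates.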

Homo sapiens = organism: Homo sapiens; assay: Selectivity index, ratio of Ki for human cloned adenosine receptor A1 expressed in CHO-K1 cell membrane to Ki for human cloned adenosine receptor A2A expressed in HEK293 cell membrane incubated for 60 mins by microbeta counting method; format: cell-based
Procedure, shortened: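 Ratio Ki(A1)/Ki(A2A). […] Both assays incubated 60 min at 27°C and read by filtration scintillation counting. Ki values from Cheng–Prusoff conversion.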

Adenosine receptor A2a [3] = molecular target: T2, Adenosine receptor A2a; assay: Agonist activity at human adenosine receptor A2A expressed in HEK293 cells assessed as cAMP accumulation incubated for 30 mins by Eu-cAMP tracer-based Envision plate reader analysis; format: functional, cell-based
Procedure, shortened: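 Intact HEK-293 cells stably expressing human A2A receptor, detached with Versene, resuspended at 300 cells/well in HBSS/HEPES/BSA buffer pH 7.4 with rolipram. Compounds given as 11-point three-fold DMSO dilution series.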

Adenosine receptor A2a [4] = molecular target: T2, Adenosine receptor A2a; assay: Displacement of [3H]CGS21680 from human cloned adenosine receptor A2A expressed in HEK-293 cell membrane at 1 uM incubated for 60 mins by microbeta counting method relative to control; format: cell membranes
Procedure, shortened: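 Human A2A HEK-293 membranes in Tris-HCl pH 7.4/MgCl2/EDTA buffer with adenosine deaminase. […] Single compound concentration of 1 μM. Incubation 60 min at 27°C. Filtration then scintillation counting. Result is percent displacement of specific binding.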

[5] = molecular target: T3, Adenosine receptor A1 (Homo sapiens) (UniProt P30542); assay: Displacement of [3H]DPCPX from human cloned adenosine receptor A1 expressed in CHO-K1 cell membranes at 1 uM incubated for 60 mins by microbeta counting method relative to control
T3 sequence (whole entry): T1 sequence (P30542 whole entry)
Procedure, shortened: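 Human A1 CHO-K1 membranes in Tris-HCl pH 7.4/MgCl2/EDTA buffer with adenosine deaminase. Radioligand [3H]DPCPX at 5 nM. Single compound concentration of 1 μM. Incubation 60 min at 27°C. Filtration then scintillation counting. Result is percent displacement of specific binding.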

Adenosine receptor A1 [6] = molecular target: T1, Adenosine receptor A1; assay: Displacement of [3H]CPX from human adenosine receptor A1 expressed in CHO-K1 cell membranes incubated for 2 hrs by radioligand competitive binding analysis

| Structure (SMILES) | Ki (Adenosine receptor A1 [1]) [nM] | Ki (Adenosine receptor A2a [2]) [nM] | Ratio Ki (Homo sapiens) | EC50 (Adenosine receptor A2a [3]) [nM] | inhibition (Adenosine receptor A2a [4]) [%] | inhibition [5] [%] | Ki (Adenosine receptor A1 [6]) [nM] |
| --- | --- | --- | --- | --- | --- | --- | --- |
| Nc1nc(N/N=C/c2cccnc2Cl)nc2c1ncn2[C@@H]1O[C@H](CO)[C@@H](O)[C@H]1O | 4.6 | 8.7 | 0.53 | 4.6 | – | – | – |
| N#Cc1ccccc1/C=N/Nc1nc(N)c2ncn([C@@H]3O[C@H](CO)[C@@H](O)[C@H]3O)c2n1 | 2.9 | – | – | – | – | – | – |
| Nc1nc(N/N=C/c2ccc(-c3ccc(Br)cc3)o2)nc2c1ncn2[C@@H]1O[C@H](CO)[C@@H](O)[C@H]1O | 4.5 | > 10000 | < 0.001 | – | 27 | – | – |
| CCOc1cc(/C=N/Nc2nc(N)c3ncn([C@@H]4O[C@H](CO)[C@@H](O)[C@H]4O)c3n2)ccc1O | 6940 | – | 5 | – | – | – | – |
| CC(/C=N/Nc1nc(N)c2ncn([C@@H]3O[C@H](CO)[C@@H](O)[C@H]3O)c2n1)Cc1ccc(C(C)C)cc1 (some centres not stated) | 9500 | 6.3 | 1430 | 1.38 | – | – | – |
| Nc1nc(N/N=C/c2cccc(OCc3ccccc3)c2)nc2c1ncn2[C@@H]1O[C@H](CO)[C@@H](O)[C@H]1O | 13 | – | 0.075 | – | – | – | – |
| Nc1nc(N/N=C/c2ccc(-n3ccnc3)cc2)nc2c1ncn2[C@@H]1O[C@H](CO)[C@@H](O)[C@H]1O | > 10000 | – | > 1000 | – | – | 0 | – |
| Nc1nc(N/N=C/c2ccc(N3CCCC3)cc2)nc2c1ncn2[C@@H]1O[C@H](CO)[C@@H](O)[C@H]1O | 5.1 | 6620 | 0.00077 | – | – | – | – |
| COc1ccc(/C=N/Nc2nc(N)c3ncn([C@@H]4O[C@H](CO)[C@@H](O)[C@H]4O)c3n2)cn1 | 2.6 | 1450 | 0.0018 | – | – | – | – |
| Nc1nc(N/N=C/c2ccc(Br)cn2)nc2c1ncn2[C@@H]1O[C@H](CO)[C@@H](O)[C@H]1O | 4.7 | 239 | 0.02 | – | – | – | – |
| CSCC/C=N/Nc1nc(N)c2ncn([C@@H]3O[C@H](CO)[C@@H](O)[C@H]3O)c2n1 | > 10000 | > 10000 | – | – | 8 | 0 | – |
| Nc1nc(N/N=C/c2ccc(N(c3ccccc3)c3ccccc3)cc2)nc2c1ncn2[C@@H]1O[C@H](CO)[C@@H](O)[C@H]1O | > 10000 | – | > 1000 | – | – | 0 | – |
| CCN(CC)c1ccc(/C=N/Nc2nc(N)c3ncn([C@@H]4O[C@H](CO)[C@@H](O)[C@H]4O)c3n2)cc1 | > 10000 | 6.4 | > 1000 | 17.9 | – | 0 | – |
| CNC(=O)c1cnn(-c2nc(N)c3ncn([C@@H]4O[C@H](CO)[C@@H](O)[C@H]4O)c3n2)c1 [REGADENOSON ANHYDROUS] | – | – | – | – | – | – | > 16500 |
| Nc1nc(N/N=C/c2ccc(Cl)c(C(F)(F)F)c2)nc2c1ncn2[C@@H]1O[C@H](CO)[C@@H](O)[C@H]1O | > 10000 | – | > 1000 | – | – | 11 | – |
| Nc1nc(N/N=C/c2ccc(OCc3ccc(F)cc3)cc2)nc2c1ncn2[C@@H]1O[C@H](CO)[C@@H](O)[C@H]1O | 70 | – | 12.5 | 4.05 | – | – | – |
| Nc1nc(N/N=C/c2ccc(-c3ccccc3)cc2)nc2c1ncn2[C@@H]1O[C@H](CO)[C@@H](O)[C@H]1O | 7860 | – | – | – | – | – | – |

| Structure (SMILES) | Ki (Adenosine receptor A1 [1]) [nM] | Ki (Adenosine receptor A2a [2]) [nM] | Ratio Ki (Homo sapiens) | EC50 (Adenosine receptor A2a [3]) [nM] | inhibition (Adenosine receptor A2a [4]) [%] | inhibition [5] [%] | Ki (Adenosine receptor A1 [6]) [nM] |
| --- | --- | --- | --- | --- | --- | --- | --- |
| CCCCc1nc(/C=N/Nc2nc(N)c3ncn([C@@H]4O[C@H](CO)[C@@H](O)[C@H]4O)c3n2)c(Cl)[nH]1 | 12 | 18 | 0.67 | 1.1 | – | – | – |
| COc1cc(/C=N/Nc2nc(N)c3ncn([C@@H]4O[C@H](CO)[C@@H](O)[C@H]4O)c3n2)ccc1OCc1ccccc1 | 9140 | – | 91 | – | – | – | – |
| Nc1nc(N/N=C/c2ccc(N3CCOCC3)cc2)nc2c1ncn2[C@@H]1O[C@H](CO)[C@@H](O)[C@H]1O | 2.5 | – | 0.003 | – | – | – | – |
| Nc1nc(N/N=C/c2ccc3ncccc3c2)nc2c1ncn2[C@@H]1O[C@H](CO)[C@@H](O)[C@H]1O | 9.8 | 6.5 | 1.5 | 5.52 | – | – | – |
| COc1cc(/C=N/Nc2nc(N)c3ncn([C@@H]4O[C@H](CO)[C@@H](O)[C@H]4O)c3n2)cc(OC)c1OC | > 10000 | 5490 | > 1000 | – | – | 0 | – |
| N#Cc1ccc(/C=N/Nc2nc(N)c3ncn([C@@H]4O[C@H](CO)[C@@H](O)[C@H]4O)c3n2)cc1 | 4.1 | 8.5 | 0.5 | 15.3 | – | – | – |
| Nc1nc(N/N=C/c2ccc(C(F)(F)F)cc2)nc2c1ncn2[C@@H]1O[C@H](CO)[C@@H](O)[C@H]1O | 37 | – | 0.6 | – | – | – | – |
| Nc1nc(N/N=C/c2ccc(C(F)(F)F)cc2C(F)(F)F)nc2c1ncn2[C@@H]1O[C@H](CO)[C@@H](O)[C@H]1O | > 10000 | 6280 | > 1000 | – | – | 0 | – |
| Nc1nc(N/N=C/c2cncs2)nc2c1ncn2[C@@H]1O[C@H](CO)[C@@H](O)[C@H]1O | 22 | 71 | 0.31 | – | – | – | – |
| Nc1nc(N/N=C/C2CCCC2)nc2c1ncn2[C@@H]1O[C@H](CO)[C@@H](O)[C@H]1O | 5.6 | 4.1 | 1.4 | 4.34 | – | – | – |
| Nc1nc(N/N=C/c2ccc(-c3ccccn3)cc2)nc2c1ncn2[C@@H]1O[C@H](CO)[C@@H](O)[C@H]1O | 7540 | – | 36 | – | – | – | – |
| Nc1nc(N/N=C/c2ccc(OCc3ccccc3)c(OCc3ccccc3)c2)nc2c1ncn2[C@@H]1O[C@H](CO)[C@@H](O)[C@H]1O | > 10000 | – | > 1000 | – | – | 0 | – |
| CCCCC/C=C/C=C/C=N/Nc1nc(N)c2ncn([C@@H]3O[C@H](CO)[C@@H](O)[C@H]3O)c2n1 | 2 | 17.5 | 0.11 | 10.2 | – | – | – |
| CCCOc1ccc(/C=N/Nc2nc(N)c3ncn([C@@H]4O[C@H](CO)[C@@H](O)[C@H]4O)c3n2)cc1 | > 10000 | 224 | 66 | – | – | 7 | – |
| CC(=O)Nc1ccc(/C=N/Nc2nc(N)c3ncn([C@@H]4O[C@H](CO)[C@@H](O)[C@H]4O)c3n2)cc1 | > 10000 | – | > 1000 | – | – | 0 | – |
| Nc1nc(N/N=C/c2ccc[nH]2)nc2c1ncn2[C@@H]1O[C@H](CO)[C@@H](O)[C@H]1O | 8 | 8.3 | 0.96 | 8.52 | – | – | – |
